Four molecules from publication PMC5677568 (Structure (London, England : 1993), 2017) can be followed below.

What all share (assay): Isothermal titration calorimetry
What all share (format): binding
Common to all, as to settings: read-out: Values shown are Kd
(In general: ITC needs no label: the signal is the heat of the interaction.)

For one assay, the target named is UEA-1. The method, boiled down: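 Commercial UEA-1 lectin was dialysed overnight into the ITC buffer, and lyophilised glycans were dissolved in the dialysate. Cell concentration was set by A280 with a calculated extinction coefficient. Titration used 16 injections of 2.45 μL (1 s duration, 180 s spacing) at 5 μCal reference power. Integrated peaks were fitted to a single-site model to give Kd and ΔH.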

The next assay concerns the target RBC36. An outline of the steps:
(§1)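 N-terminally His6-tagged VLR ectodomains were expressed in Hi5 insect cells or by transient transfection of 293S cells, then purified by Ni-NTA and Superdex75 size exclusion. Protein was dialysed overnight into the ITC buffer, and lyophilised glycans were dissolved in the dialysate. Cell concentration was set by A280 with calculated extinction coefficients. Titration used 16 injections of 2.45 μL (1 s each, 180 s apart) at 5 μCal reference power. The single-site fit gave Kd and ΔH.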

The target in a further assay is Tn4-22. An outline of the steps:
as §1

A further assay concerns the target O13. An outline of the steps:
as §1

Take `C[C@@H]1O[C@@H](O[C@H]2[C@H](O[C@H]3[C@H](O)[C@@H](O)C(O)O[C@@H]3CO)O[C@H](CO)[C@H](O)[C@@H]2O)[C@@H](O)[C@H](O)[C@@H]1O` (stereo partly drawn) [2′-fucosyllactose, 2′-fucosyllactose, Fucα1-2Galβ1-4Glc]: the Kd at UEA-1 came to 12.5 µM; at RBC36, 57.1 µM.

In the case of `CC(=O)N[C@H]1C(O)O[C@H](CO)[C@@H](O[C@@H]2O[C@H](CO)[C@H](O)[C@H](O)[C@H]2O[C@@H]2O[C@@H](C)[C@@H](O)[C@@H](O)[C@@H]2O)[C@@H]1O` (stereo partly drawn) [H-trisaccharide, blood group H-trisaccharide type II, Fucα1-2Galβ1-4GlcNAc], the Kd is 8.1 µM at UEA-1, 6.9 µM on Tn4-22, 2.6 µM at O13 and 8.3 µM at RBC36.

Consider `CC(=O)N[C@H]1[C@H](O[C@H]2[C@@H](O)[C@@H](CO)O[C@@H](O[C@H]3[C@H](O)[C@@H](O)C(O)O[C@@H]3CO)[C@@H]2O)O[C@H](CO)[C@@H](O[C@@H]2O[C@H](CO)[C@H](O)[C@H](O)[C@H]2O)[C@@H]1O` (stereo partly drawn) [LNnT, lacto-N-neotetraose, Galβ1-4GlcNAcβ1-3Galβ1-4Glc], for which the values for the Kd at Tn4-22 and at O13 were 16.2 µM and 160 µM, respectively.

As to `CC(=O)N[C@H]1C(O)O[C@H](CO)[C@@H](O[C@@H]2O[C@H](CO)[C@H](O)[C@H](O)[C@H]2O[C@@H]2O[C@@H](C)[C@@H](O)[C@@H](O)[C@@H]2O)[C@@H]1O[C@@H]1O[C@@H](C)[C@@H](O)[C@@H](O)[C@@H]1O` (stereo partly drawn) [Lewis-Y, Lewis-Y antigen tetrasaccharide, Fucα1-2Galβ1-4(Fucα1-3)GlcNAc], the Kd at UEA-1 amounted to 19.8 µM.

A word on the Kd: it is the free concentration of one partner at which half of the binding sites on the other are occupied at equilibrium, for simple one-to-one binding.
